PLC-beta3 inh = human PLC-beta3 inhibitors, primary screen, biochemical, fluorescence; AID 720704, 2013; inhibition, % at 12.2 µM; hit rate 0.18% among 370,000; Purified PLC-beta3, fluorogenic substrate; in the data active = inhibition above about 11%;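 also: 0% = median of compound wells on plate and 100% = full blocker control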
DAGLB inhibitor = DAGLB lipase inhibitors, primary screen, biochemical, fluorescence, HTS; Diacylglycerol lipase-beta (Homo sapiens), Q8NCG7; HEK293T DAGLB membrane lysate, EnzChek fluorogenic substrate; inhibition, % at 5.17 µM; hit rate 0.059% among 340,000; in the data active = inhibition above about 34%;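 also: 0% = enzyme with vehicle and 100% = wells lacking enzyme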
TbMetRS inhib = T. brucei MetRS inhibitors, primary screen, biochemical, luminescence | hit rate 0.4% among 360,000 | inhibition, % at 11.9 µM | purified T. brucei MetRS, ATP depletion, Kinase-Glo luminescence;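 active = inhibition above a per-plate cutoff of the control wells' mean inhibition plus 3 SD, cut at about 5.5% in these data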;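 also: 0% = DMSO wells median and 100% = median of wells with control inhibitor compound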
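technique = Kinase-Glo luminescence, ATP depletion format | system = purified MetRS (methionyl-tRNA synthetase) enzyme from Trypanosoma brucei | timing = 15 min preincubation, 2 h reaction, all 25 °C | evaluation = percent inhibition versus plate control medians | dosing = single dose, 11.9 µM final nominal, 0.9% final DMSO | also added = substrates ATP, L-methionine and bulk Escherichia coli tRNA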
PLC-gamma1 inh = PLC-gamma1 enzyme inhibitors, primary screen, biochemical, fluorescence, purified enzyme. fluorogenic substrate. inhibition, % at 12.2 µM. hit rate 0.84% among 370,000; in the data active = inhibition above about 9.5%
sPLA2-III inh = human group III sPLA2 inhibitors, primary screen, biochemical, QFRET, BODIPY PC-A2 liposome substrate. Group 3 secretory phospholipase A2 (Homo sapiens), Q9NZ20. QFRET BODIPY PC-A2 liposome hydrolysis, fluorescence. inhibition, % at 12.2 µM. hit rate 0.56% among 370,000;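 active = inhibition above mean plus 3 SD of compounds lying within the high and low control bounds, cut at about 19% in these data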;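 also: 0% = median of test compound wells and 100% = no enzyme DMSO wells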
Target sequence (Q9NZ20 whole entry, looked up): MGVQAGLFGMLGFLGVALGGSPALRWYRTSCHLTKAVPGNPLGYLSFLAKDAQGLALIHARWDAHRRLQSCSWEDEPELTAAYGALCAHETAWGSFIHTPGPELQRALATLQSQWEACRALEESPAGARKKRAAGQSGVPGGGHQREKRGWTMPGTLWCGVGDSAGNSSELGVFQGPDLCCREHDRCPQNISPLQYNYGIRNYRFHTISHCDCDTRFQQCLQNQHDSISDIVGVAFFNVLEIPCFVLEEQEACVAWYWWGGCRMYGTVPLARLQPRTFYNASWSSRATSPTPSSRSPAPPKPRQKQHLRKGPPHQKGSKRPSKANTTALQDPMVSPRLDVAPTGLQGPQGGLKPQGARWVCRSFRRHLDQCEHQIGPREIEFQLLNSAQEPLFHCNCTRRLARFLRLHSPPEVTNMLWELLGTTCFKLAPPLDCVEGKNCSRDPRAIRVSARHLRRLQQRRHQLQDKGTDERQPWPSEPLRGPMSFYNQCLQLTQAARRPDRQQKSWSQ
Tb MetRS conf = T. brucei MetRS inhibitors, confirmation, biochemical, luminescence. AID 624412, 2012. inhibition, % at 11.9 µM. shares compounds with TbMetRS inhib. T. brucei MetRS enzyme, luminescence (ATP depletion). hit rate 93% among 1,400; in the data active = inhibition above about 7%
Jurkat tox = Jurkat T cell cytotoxicity, cytotoxicity control for T. brucei MetRS inhibitor project, luminescence, high throughput; shares compounds with TbMetRS inhib; Jurkat cells viability, ATP luminescence; inhibition, % at 8.3 µM; hit rate 12% among 1,400; in the data active = inhibition above about 15%;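 also: 0% = vehicle and 100% = reference inhibitor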
Tb MetRS inh FP = T. brucei MetRS inhibitors, orthogonal assay for T. brucei MetRS inhibitor project, biochemical, fluorescence polarization. purified T. brucei MetRS. inhibition, % at 11.9 µM. hit rate 44% among 1,400. shares compounds with TbMetRS inhib; in the data active = inhibition above about 17%;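 also: 0% = vehicle wells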
Starred values were filed as active, the others as inactive; x = not tested or not shown. A selection: hits, their analogues and other compounds. The true share with any hit is near 1.9%.

SMILES | PLC-beta3 inh | DAGLB inhibitor | TbMetRS inhib | PLC-gamma1 inh | sPLA2-III inh | Tb MetRS conf | Jurkat tox | Tb MetRS inh FP
COC(=O)C1=C(N)Oc2cc(C)n(CCCn3ccnc3)c(=O)c2C1c1cccc(Cl)c1 (stereo not given) | 7 | 2 | 19* | 3 | 7 | 3 | 1 | 4
CCN(CC)c1ccc(/C=N/Nc2nc3ccccc3[nH]2)cc1 | -198 | 13 | 0 | -170 | 8 | x | x | x
COc1cc(OC)cc(C(C)c2ccc(-c3ccccc3)cc2)c1 (stereo not given) | -2 | x | x | -2 | -10 | x | x | x
NCCC(=O)Nc1ccc(Cl)cc1C(=O)c1ccc[nH]1 | -52 | x | x | -35 | 6 | x | x | x
Cc1cc(NS(=O)(=O)c2ccc(Nc3nc(-c4ccc(C)c(C)c4)cs3)cc2)no1 | -8 | 10 | 2 | -6 | -119 | x | x | x
Nc1nc(NCc2ccccc2)nc(NCc2ccccc2)c1[N+](=O)[O-] | 4 | -1 | -1 | 1 | -12 | x | x | x
Cc1cc(C)cc(C(O)c2ncc(-c3ccccc3C(F)(F)F)[nH]2)c1 (stereo not given) | 4 | x | 1 | 0 | -6 | x | x | x
OC(c1cc(F)cc(Cl)c1)c1ncc(-c2ccc(Cl)cc2)[nH]1 (stereo not given) | 4 | x | 34* | 5 | -5 | 69* | 12 | 47*
COc1ccc(C2CC(c3ccc(Cl)cc3Cl)Nc3nc(N)nn32)cc1 (stereo not given) | -8 | 4 | 7.5* | -6 | 2 | 14* | -4 | 0
C[C@@H]1[C@@H](O)C[C@@]2(CC(=O)c3ccccc3O2)O[C@H]1c1ccccc1 | 3 | x | x | 1 | -5 | x | x | x
CCOc1cc(/C=C2\N=C(SC)SC2=O)cc([N+](=O)[O-])c1OC(C)=O | x | 10 | -1 | x | x | x | x | x
COC(=O)C1CN(Cc2ccc(C)cc2)CCS(=O)(=O)N1Cc1cn(Cc2ccc(F)cc2)nn1 (stereo not given) | 0 | x | x | 0 | -6 | x | x | x
COc1ccccc1NS(=O)(=O)c1cccc(NC(=O)Nc2cccc(Cl)c2)c1 | -2 | 0 | 31* | 0 | -72 | 41* | 7 | 72*
COc1ccc(CCN2C(=S)N(C)C(=O)C2CC(=O)Nc2ccc(OC)cc2)cc1 (stereo not given) | 3 | -3 | 44* | 0 | -52 | 62* | -4 | 31*
COc1cc(C2C(C#N)=C(N)Oc3cc(C)n(CC4CCCO4)c(=O)c32)cc2c1OCO2 (stereo not given) | -7 | 3 | 78* | -4 | -4 | 4 | 1 | 1
O=C(c1ccc2ncsc2c1)N1CCN(c2ccccc2Cl)CC1 | -9 | -6 | -1 | -2 | -2 | x | x | x
Cc1noc(C)c1NC(=O)Nc1ccc2c(c1)C(=O)N([C@@H](C)CO)C[C@@H](C)[C@H](CN(C)S(=O)(=O)c1ccc(F)cc1)OCCCC[C@H](C)O2 | 2 | x | x | -1 | -17 | x | x | x
Nn1cnnc1N/N=C/c1ccccc1C(F)(F)F | -1 | -2 | 0 | 7 | -2 | x | x | x
COc1cccc(CNC(=O)CSc2nc3ccc(C)cc3[nH]2)c1 | -2 | -3 | 5.8* | 0 | 0 | 20* | -3 | 8
COc1ccccc1C(=O)N/C(=C\c1ccc2c(c1)OCO2)C(=O)NCCc1nc2ccccc2[nH]1 | -9 | 1 | 8.8* | -5 | -7 | 16* | 10 | 5
CCCCn1c(NC(=O)c2ccccc2)c(C#N)c2nc3ccccc3nc21 | -52 | -16 | 11* | 0 | 7 | 15* | 4 | 7
O=C(CSc1nc2ncc(Cl)cc2[nH]1)Nc1cccc(F)c1 | -9 | 0 | 21* | 1 | -27 | 47* | 2 | 23*
